Our source for the inhibition values is PubChem BioAssay AID493091 (Sanford-Burnham Center for Chemical Genomics, 2011).

Hit rate of the full screen: of about 340,000 compounds, about 3,000 (0.88%) were called active. The sample as a whole holds a higher share of actives than the screen did. A number with no mark means an inactive call.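 Rule for the calls: active = inhibition above about 50% at 20 µM (limit read from the data); inactive = the rest.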

Sequence of Carboxy-terminal domain RNA polymerase II polypeptide A small phosphatase 1 (Homo sapiens) (Q9GZU7 76-261 limits assumed): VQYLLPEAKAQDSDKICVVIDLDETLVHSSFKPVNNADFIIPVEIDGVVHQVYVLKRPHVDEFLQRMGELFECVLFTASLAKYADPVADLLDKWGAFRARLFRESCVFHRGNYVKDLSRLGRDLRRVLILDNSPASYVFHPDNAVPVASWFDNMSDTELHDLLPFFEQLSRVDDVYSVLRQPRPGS

The experiment addresses Carboxy-terminal domain RNA polymerase II polypeptide A small phosphatase 1 (Homo sapiens) (UniProt Q9GZU7). Briefly: inhibition of human SCP1 dephosphorylation activity – biochemical, colorimetric, uHTS, primary screen (AID 493091).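 Note: plate controls were DMSO wells with enzyme for no effect and wells lacking enzyme for full effect.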 The conditions noted are these: Recombinant Scp1, phosphopeptide, malachite green phosphate absorbance; at 20 µM; stronger effect = higher value. The essentials: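 Material – SCP-1 phosphatase catalytic domain, residues 76-261 · Buffer or medium – Acidic Tris acetate buffer with magnesium and detergent · Also added – Phospho 17-mer peptide substrate · Compound – single 20 µM dose, 1% DMSO · Times – 45 min room-temperature reaction, 5 min colour, 30 min stabiliser · Technique – Phosphate-binding colour reagent, absorbance read at 630 nm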
Consider `CCN(CC)CCOC(=O)c1cc2cc(COC)ccc2o1`, for which the inhibition (in general, the change of the read-out against control, counted positive when it falls) was 70.7% (active).
In the case of `Cc1ccc(C)c(NC2=NCCCS2)c1`, the inhibition is -6%.
Take `O=c1[nH]c(=O)n(CCc2ccccc2)c(O)c1/C=N/N1CCOCC1`: the inhibition was -5.04%.
As to `O=c1[nH]c(=O)n(CCc2ccc(F)cc2)c(O)c1/C=N/N1CCCCC1`, the inhibition was 51% (active).
The result for `Nc1ccc(Cc2ccc(N)c(Cl)c2)cc1Cl` reads -6.26%; that for `CSc1ccc(C(=O)C2CCCN(Cc3ccn[nH]3)C2)cc1` (stereo not given), -7.2%.
As to `CC(=O)N(C1=NCCCS1)c1ccccc1F`, the inhibition was -8.48%.
`CC(=O)Nc1ccc(C(=O)C(Cc2ccccc2)N(C)C)cc1` (stereo not given): the inhibition was -12.1%.
`COC(=O)C1=C(c2cc3ccccc3s2)C[C@@H]2CC[C@H]1N2C(=O)NCc1cccc2ccccc12`: the inhibition is -7.13%.
Regarding `COc1cccc(N2C(=O)NC(=O)/C(=C\c3ccc([N+](=O)[O-])s3)C2=O)c1`, the inhibition was 17.3%.
As to `COc1ccc(N2C(=O)/C(=C/c3ccco3)C(=O)NC2=S)cc1`, the inhibition is 92.7% (active).
In the case of `CCN(CC)C(=O)Oc1ccc(NC(=O)N2CCOCC2)cc1` it was -3.55%.
As for `CN(C)C(=O)Oc1ccc2c(c1)O/C(=C\c1ccccc1)C2=O`, the inhibition is -15.9%.
Turning to `CN1CCN(Cc2ccc(OC(F)(F)F)cc2)CC1`, the inhibition is 22.4%.
In the case of `COc1ccccc1N=Nc1c(O)[nH]c(=S)[nH]c1=O`, the inhibition is 9.19%.
In the case of `COc1ccc2c(c1)NP(=S)(c1ccccc1)N2` (stereo not given) it was 0.52%; in that of `O=C1NC(=O)N(Cc2ccco2)C(=O)/C1=C\c1ccc(-c2ccc(F)cc2)o1`, 5.05%.
With `O=c1[nH]c(=O)n(-c2ccc(F)cc2)c(O)c1C=NCCN1CCCCC1`, the inhibition was -0.8%.
As to `O=C(NCC(c1cccnc1)N1CCN(c2ccccc2)CC1)Oc1ccccc1` (stereo not given), the inhibition is -0.44%.
In the case of `O=C(O)CCn1cc(C=C2C(=O)NC(=S)NC2=O)c(-c2cccc(Br)c2)n1` it was 69.2% (active); in that of `O=C(Cc1ccc(Cl)cc1)NCCN1CCN(C(=O)Cc2ccc(Cl)cc2)CC1`, -8.32%.
On to `Cc1ccc(C2CN(C)CC2C(=O)c2ccc(F)cc2)cc1` (stereo not given), for which the inhibition was 2.83%.
As for `CC1CNCCN1c1ccc(Cl)cc1` (stereo not given), the inhibition was 2.17%.
`COc1ccccc1N=C1SCCCN1C`: the inhibition was 95.3% (active).
In the case of `Cc1ccc(S(=O)(=O)N(C)c2ccc(C(=O)NCC3(N(C)C)CCCCC3)cc2)cc1`, the inhibition was -2.43%.
